This note sets out measurements from ChEMBL document CHEMBL4145595, “Discovery of MK-8282 as a Potent G-Protein-Coupled Receptor 119 Agonist for the Treatment of Type 2 Diabetes” (ACS Med Chem Lett, 2018).

pEC50: −log10 of the molar value. ≈ marks a conversion by molar mass, not a printed value. Calls of active or inactive are those of the source. The rule behind the calls is not given here.

The target in series [1] is T1, Glucose-dependent insulinotropic receptor (Homo sapiens) (UniProt Q8TDV5).
T1 sequence (whole entry): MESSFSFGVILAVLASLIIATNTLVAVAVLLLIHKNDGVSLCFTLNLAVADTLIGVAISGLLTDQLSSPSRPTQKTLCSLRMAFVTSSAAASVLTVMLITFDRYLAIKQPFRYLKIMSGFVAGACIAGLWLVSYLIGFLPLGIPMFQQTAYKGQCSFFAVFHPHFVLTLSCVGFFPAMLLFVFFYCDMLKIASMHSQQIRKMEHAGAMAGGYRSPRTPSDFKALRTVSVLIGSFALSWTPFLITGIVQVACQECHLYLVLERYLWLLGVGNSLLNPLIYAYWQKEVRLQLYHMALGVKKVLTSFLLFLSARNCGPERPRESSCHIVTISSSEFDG
As to the kind of experiment: (§1) Agonist activity at human GPR119 expressed in HEK293 cells assessed as increase in cAMP level after 30 mins by LANCE assay. The class given is functional, cell-based. In general terms: Changes in cAMP serve as a functional read-out for many G protein-coupled receptors.

In series [2] the target is T2, Glucose-dependent insulinotropic receptor (Homo sapiens, UniProt Q8TDV5).
T2 sequence (Q8TDV5 whole entry): T1 sequence (whole entry)
Described as §1. The format is functional, cell-based.

The target of series [3] is T3, Glucose-dependent insulinotropic receptor (Mus musculus) (UniProt Q7TQP3).
T3 sequence (whole entry): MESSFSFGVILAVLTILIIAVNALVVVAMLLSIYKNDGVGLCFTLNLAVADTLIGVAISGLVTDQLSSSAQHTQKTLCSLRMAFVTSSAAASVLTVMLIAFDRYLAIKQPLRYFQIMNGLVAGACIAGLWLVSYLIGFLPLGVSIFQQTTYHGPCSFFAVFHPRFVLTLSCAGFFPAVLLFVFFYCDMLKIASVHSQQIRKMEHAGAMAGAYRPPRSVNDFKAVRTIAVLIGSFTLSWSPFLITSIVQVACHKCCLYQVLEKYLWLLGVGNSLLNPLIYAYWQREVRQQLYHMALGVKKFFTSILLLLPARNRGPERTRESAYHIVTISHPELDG
As to the kind of experiment: (§2) Agonist activity at mouse GPR119 assessed as increase in cAMP level. The class given is functional.

Series [4] deals with T4, Glucose-dependent insulinotropic receptor (Mus musculus, UniProt Q7TQP3).
T4 sequence (Q7TQP3 whole entry): T3 sequence (whole entry)
The description is as §2. The format is functional.

Series [5] concerns Mus musculus. As to the kind of experiment: Glucose lowering effect in C57Bl/6NCrl mouse assessed as reduction in glucose level at 3 mg/kg, po administered via gavage pretreated for 30 mins followed by glucose-challenge measured after 20 mins by OGTT relative to control. The class given is functional. A digest of the protocol:
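Overnight-fasted mice got compound or vehicle orally at 3 to 10 mg/kg. Glucose (3 g/kg po) was given 30 min post-dose. Blood glucose was read by hand-held glucometer before dosing, before glucose and 20 min after glucose. Glucose lowering (%) = [(1 − 20 min glucose of treated / 20 min glucose of vehicle) × 100].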

For series [6], the system named is Mus musculus. As to the kind of experiment: Antidiabetic activity in C57Bl/6NCrl mouse assessed as increase in plasma GLP1 (7 to 36) amide levels at 3 mg/kg, po administered via gavage pretreated followed by glucose-challenge measured after 10 mins. The class given is functional, organism-based.
The next series has as its system Rattus norvegicus. As to the kind of experiment: Antidiabetic activity in Sprague-Dawley rat assessed as reduction in glucose excursion at 1 mg/kg, po pretreated followed by glucose challenge measured after 10 to 30 mins by OGTT. The class given is functional, organism-based. The essentials:
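Sprague-Dawley rats underwent an oral glucose tolerance test with glucose excursion measured. Sitagliptin was dosed at 1 mpk and agonist at 3 mpk, alone or co-administered.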

Series [7] can be described thus: Protein binding in human plasma at 10 uM. The class given is ADME, cell-free. The conditions noted are these: read-out: PPB (converted).
Series [8] is described as follows: Protein binding in mouse plasma at 10 uM. The format is ADME, cell-free. The conditions noted are these: read-out: PPB (converted).
Series [9] is described as follows: Solubility of the compound at pH 7.4. The format is physicochemical. The conditions noted are these: buffer.

By pEC50 is commonly meant the EC50 on a negative log10 scale, so that one unit is a factor of ten. Turning to `CCC1(OC(=O)N2CC3COCC(C2)C3Oc2ncnc(Nc3ccc(C#N)cc3F)c2F)CC1` (stereo unspecified), the %max in series [1] worked out at 89%; in series [3], 90%. Further, the pEC50 was 8.22 in series [2] and 7.37 in series [4].
For the compound `CC(C)COC(=O)N1[C@H]2CC[C@H]1CC(Oc1ncnc(Nc3ccc(C#N)cc3Cl)c1F)C2` (stereo partly specified), the results for the %max in series [1] and in series [3] were 81% and 44%, respectively. Further, the pEC50 is 8.59 in series [2] and 7.68 in series [4]. Besides, in the series with Mus musculus [5], the result was inactive.
Regarding `N[C@@H](CC(=O)N1CCn2c(nnc2C(F)(F)F)C1)Cc1cc(F)c(F)cc1F`, the outcome in the series on Mus musculus [6] and with Rattus norvegicus was Active.
For the compound `CC1(OC(=O)N2[C@H]3CC[C@H]2CC(Oc2ncnc(Nc4ccc(C#N)cc4Cl)c2F)C3)CC1` (stereo partly specified), the %max in series [1] is 79%; in [3] it was 42%. Moreover, the pEC50 in series [2] was 8.46; in [4], 7.17. In addition, the Activity in the series with Mus musculus [5] worked out at 17%.
In the case of `CC1(OC(=O)N2CC3COCC(C2)C3Oc2ncnc(Nc3ccc(C#N)cc3Cl)c2F)CCC1` (stereo unspecified), the %max in [1] is 59%; in [3], 88%. In addition, the pEC50 in series [2] is 8.00; in series [4], 7.22.
Consider `CC1(COC(=O)N2CC3COCC(C2)C3Oc2ncnc(Nc3ccc(C#N)cc3Cl)c2F)COC1` (stereo unspecified), for which the %max in [1] was determined as 41%; in series [3], 46%. Besides, the results for the pEC50 in [2] and in series [4] were 6.73 and 6.29, respectively.
Consider `CC1(OC(=O)N2CC3COCC(C2)C3Oc2ncnc(Nc3ccc(-n4cncn4)cc3F)c2F)CC1` (stereo unspecified), for which the %max in series [1] is 73%; in series [3], 83%. The figures for the pEC50 in series [2] and in series [4] were 7.72 and 6.56, respectively. Further, in the series on Mus musculus [5], the Activity is recorded as 27%.
`CC(C)OC(=O)N1[C@H]2CC[C@H]1CC(Oc1ncnc(Nc3ccc(C#N)cc3Cl)c1F)C2` (stereo partly specified): the %max in series [1] amounted to 87%; in [3], 29%. For the same compound, the values for the pEC50 in series [2] and in series [4] were 8.10 and 7.34, respectively. For the same compound, the outcome in the series with Mus musculus [5] was inactive.
Regarding `COCC1(OC(=O)N2CC3COCC(C2)C3Oc2ncnc(Nc3ccc(C#N)cc3F)c2F)CC1` (stereo unspecified), the values for the %max in series [1] and in [3] were 62% and 70%, respectively. The pEC50 in [2] was 7.31; in series [4], 6.51.
With `CC1(OC(=O)N2CC3COCC(C2)C3Oc2ncnc(Oc3ccccc3F)c2F)CC1` (stereo unspecified), the %max was determined as 114% in [1] and 136% in series [3]. The pEC50 is 7.59 in series [2] and 7.12 in series [4]. In addition, in the series on Mus musculus [5], the Activity was 20%.
Regarding `N#Cc1ccc(Nc2ncnc(OC3C4COCC3CN(C(=O)OC3CCC3)C4)c2F)c(Cl)c1` (stereo unspecified), the %max in series [1] was 51%; in series [3], 60%. The pEC50 in series [2] is 8.00; in series [4], 7.22.
For `N#Cc1ccc(Oc2ncnc(OC3C4COCC3CN(c3ncc(F)cn3)C4)c2C2CC2)c(Cl)c1` (stereo unspecified), the values for the %max in series [1] and in [3] were 56% and 100%, respectively. The figures for the pEC50 in series [2] and in series [4] were 6.67 and 6.61, respectively.
`CC1(OC(=O)N2CC3COCC(C2)C3Oc2ncnc(Nc3ccc(F)cc3F)c2F)CC1` (stereo unspecified): the values for the %max in series [1] and in series [3] were 94% and 73%, respectively. The pEC50 in series [2] was 7.82; in series [4], 7.36. In addition, the Activity in the series on Mus musculus [5] worked out at 27%.
For `CC1(OC(=O)N2C[C@H]3COC[C@@H](C2)[C@@H]3Oc2ncnc(Nc3ccccc3F)c2F)CC1`, the %max worked out at 78% in series [1] and 76% in [3]. The pEC50 is 8.22 in [2] and 7.60 in [4]. For the same compound, the Activity in the series on Mus musculus [5] is listed as 21%.
For orientation: solubility means the dissolved amount per volume that the medium holds. For the compound `Cc1c(Nc2ccc(C#N)cc2Cl)ncnc1OC1C[C@@H]2CC[C@@H](C1)N2S(=O)(=O)C1CC1` (stereo partly specified), the fraction unbound at 10 µM in series [7] is 0.001; in [8], 0.007. The compound also had a solubility in series [9] of 0.17 µM (≈ 0.0806 µg/mL).
In the case of `CC1(OC(=O)N2C[C@H]3COC[C@@H](C2)[C@@H]3Oc2ncnc(Nc3c(F)cccc3F)c2F)CC1`, the %max was 78% in series [1] and 108% in series [3]. In addition, the pEC50 is 7.89 in [2] and 6.95 in series [4]. Moreover, in the series on Mus musculus [5], the Activity worked out at 31%.
As for `COc1c(Nc2ccc(S(C)(=O)=O)cc2F)ncnc1OC1C[C@@H]2COC[C@@H](C1)N2C(=O)OC1(C)CC1` (stereo partly specified), the %max is 73% in series [1] and 79% in series [3]. The figures for the pEC50 in [2] and in series [4] were 7.01 and 9.37, respectively. The fraction unbound at 10 µM in series [7] is 0.145; in [8] it was 0.081. Further, in series [9], the solubility was found to be 17 µM (≈ 9.12 µg/mL).
Turning to `CC1(OC(=O)N2CC3COCC(C2)C3Oc2ncnc(Nc3cccnc3Cl)c2F)CC1` (stereo unspecified), the %max in [1] worked out at 63%; in [3], 84%. Moreover, the pEC50 in [2] was 7.77; in [4], 7.24. The Activity with Mus musculus [5] was 26%.
As for `CC1(OC(=O)N2[C@H]3CC[C@H]2CC(Oc2ncnc(Nc4ccc(C#N)cc4Cl)c2F)C3)CCC1` (stereo partly specified), the %max is 77% in series [1] and 18% in series [3]. Also, the pEC50 was 8.29 in series [2] and 7.38 in [4]. For the same compound, the result in the series with Mus musculus [5] was inactive.
